Data taken from paper PMC3645320 (Biochimica et biophysica acta, 2011).
Where two headings read alike, the source gives them in different places.

Key:
[1] = target: T1, L99A human recombinant thrombin (Homo sapiens, UniProt P00734, L459A); experiment: HPLC-based kinetic assay of FXIII; format: biochemical; settings: L99A thrombin relative to WT thrombin
[2] = target: T2, E217A human recombinant thrombin (Homo sapiens, UniProt P00734, E592A); experiment: HPLC-based kinetic assay of FXIII; format: biochemical; settings: E217A thrombin relative to WT thrombin
Method in brief: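 Recombinant human E217A thrombin (over 90% active by hirudin titration) at 33.6 or 78.4 nM depending on peptide, acting on acetylated/amidated FXIII (28–41) segment peptides at 100–3000 μM. Conditions: 50 mM H3PO4, 100 mM NaCl, 0.1% PEG, pH 7.4, 25 °C. Timed aliquots quenched in 12.5% H3PO4. FXIII (28–37) product measured by RP-HPLC against a calibration curve.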

[3] = target: T3, W215A human recombinant thrombin (Homo sapiens, UniProt P00734, W590A); experiment: HPLC-based kinetic assay of FXIII; format: biochemical; settings: W215A thrombin relative to WT thrombin
[4] = target: W60dA human recombinant thrombin (Homo sapiens, UniProt P00734, W413A); experiment: HPLC-based kinetic assay of FXIII; format: biochemical; settings: W60dA thrombin relative to WT thrombin
[5] = target: Y60aA human recombinant thrombin (Homo sapiens, UniProt P00734, Y410A); experiment: HPLC-based kinetic assay of FXIII; format: biochemical; settings: Y60aA thrombin relative to WT thrombin
[6] = target: T2, E217A human recombinant thrombin; settings: E217A thrombin relative to WT thrombin; ref [37]; cited from earlier work
[7] = target: T3, W215A human recombinant thrombin; settings: W215A thrombin relative to WT thrombin; ref [37]; cited from earlier work
[8] = target: T1, L99A human recombinant thrombin; settings: ref [37], cited from earlier work

| Substance | decrease in kcat [1] [fold] | loss in kcat [2] [fold] | decrease in kcat [3] [fold] | decrease in kcat/Km [3] [fold] | Km (in words) [4] | decrease in kcat [4] [fold] | increase in Km [5] [fold] | decrease in kcat [6] [fold] | increase in Km [6] | decrease in kcat/Km [7] [fold] | decrease in kcat ([8]; L99A thrombin relative to WT thrombin) [fold] | Km and kcat (in words) ([8]; L99A thrombin, relative to WT thrombin or across the V34X series) |
| --- | --- | --- | --- | --- | --- | --- | --- | --- | --- | --- | --- | --- |
| Ac-TVELQGFVPRGVNL-NH2 [FXIII (28–41) V34F AP] | 2 | 2 | 3 | 3 | comparable to that of WT thrombin | 4 | – | – | – | – | – | – |
| Ac-TVELQGLVPRGVNL-amide (Ac-TVELQGLVPRGVNL-NH2) [FXIII (28–41) V34L AP] | – | – | – | – | – | – | 2 | ≤ 2 | 3–4 fold | – | – | – |
| Ac-TVELQGPVPRGVNL-NH2 [FXIII (28–41) V34P AP] | – | – | 2 | – | – | 1.3 | – | – | – | – | – | – |
| Ac-TVELQGVVPRGVNL-NH2 [FXIII (28–41) V34 AP] | – | – | – | – | – | 3 | 2 | ≤ 2 | 3–4 fold | 4 | 3 | highest Km values of the IIa L99A series |
